An excerpt weighted towards active compounds, which were near 2.6% of everything screened.
SENP7 block = SENP7 protease inhibitors, primary screen, biochemical, luminescence, uHTS. Sentrin-specific protease 7 (Homo sapiens), Q9BQF6. recombinant SENP7, Z-RLRGG-aminoluciferin luminescence, 40 min. inhibition, % at 5 µM. 1.5% of 330,000 active. AID 434973, 2010;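 active = inhibition above about 50% at the single test dose, limit read from the data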;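 note: plate controls were DMSO with enzyme for no effect and no enzyme buffer wells for full effect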
Target sequence (Q9BQF6 706-1050 limits assumed): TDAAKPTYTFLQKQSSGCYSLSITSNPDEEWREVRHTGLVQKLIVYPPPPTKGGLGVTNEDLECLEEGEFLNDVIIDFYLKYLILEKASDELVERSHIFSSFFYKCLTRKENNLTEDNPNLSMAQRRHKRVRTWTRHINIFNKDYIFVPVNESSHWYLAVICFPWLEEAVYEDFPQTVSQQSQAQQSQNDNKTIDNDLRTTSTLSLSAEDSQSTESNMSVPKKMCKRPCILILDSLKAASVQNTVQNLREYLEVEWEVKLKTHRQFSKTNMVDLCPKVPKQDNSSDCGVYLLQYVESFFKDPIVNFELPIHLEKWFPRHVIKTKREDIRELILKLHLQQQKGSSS
UCH37 DUB inh = inhibitors of human UCH37 deubiquitinase, primary screen, biochemical, Ub-AMC cleavage, fluorescence. Ubiquitin carboxyl-terminal hydrolase isozyme L5 (Homo sapiens), Q9Y5K5. purified proteasome/UCH37. inhibition, % (test concentration not listed). 0.33% of 330,000 active. AID 588478, 2011;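 active = mean inhibition over replicate wells above about 20%, limit read from the data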;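 note: 0% = compound-free wells with enzyme and 100% = wells lacking proteasome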
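system = Proteasome-associated human UCH37 deubiquitinase | amount = 0.15 nM proteasome as dispensed | medium = pH 7.4 Tris-HCl (50 mM) with ovalbumin, ATP-MgCl2, DTT | incubation = 30 min preincubation with enzyme, 25 min cleavage at room temperature | detection = AMC fluorescence 355/460 nm | read-out basis = percent inhibition | controls = no-proteasome and no-compound wells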
SENP1 inh = human SENP1 catalytic domain inhibitors, primary screen, biochemical, FRET, uHTS; inhibition, % at 10 µM; AID 624204, 2012; recombinant SENP1 catalytic domain, CyPet-SUMO1-YPet FRET cleavage; 0.21% of 360,000 active;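 active = inhibition at least 30% at 10 µM, raw YFP signal under a set limit, fluorescence ratio 0.5 to 1.5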;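 note: 0% = enzyme with DMSO and 100% = no enzyme wells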
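system = hSENP1 catalytic domain, recombinant | reagent = SFCypet-SUMO1-SFYpet substrate at 25 nM | doses = one dose per compound, 10 µM, 0.5% DMSO | incubation = enzyme reaction for 50 min at room temperature, dark | measured by = FRET, CFP and YFP emission | controls = no-enzyme low, enzyme-DMSO high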
SENP6 inh = SENP6 protease inhibitors, primary screen, biochemical, luminescence, uHTS. Sentrin-specific protease 6 (Homo sapiens), Q9GZR1. Recombinant SENP6 catalytic domain, aminoluciferin luminescence. inhibition, % at 10 µM. 1.8% of 330,000 active;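 active = inhibition above about 50% at the single tested dose, limit read from the data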;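 note: plate controls were DMSO wells with enzyme for no effect and DMSO wells lacking enzyme for full effect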
SENP8 block-1 = human SENP8 protease inhibitors, primary screen, biochemical, fluorescence, Nedd8 protein substrate, uHTS. 0.64% of 360,000 active. recombinant SENP8. inhibition, % at 20 µM; in the data active = inhibition mostly above about 40%, no sharp cut-off; inactive = mostly below about 27%
SENP8 block-2 = SENP8 protease inhibitors, primary screen, biochemical, luminescence | purified SENP8, Z-RLRGG-aminoluciferin cleavage | inhibition, % at 10 µM | 1.2% of 330,000 active; in the data active = inhibition above about 50%
SENP8 conf = SENP8 protease inhibitors, retest, confirmation, biochemical, luminescence, single concentration | shares compounds with SENP7 block | Recombinant SENP8, Z-RLRGG-aminoluciferin luminescence, 60 min | inhibition, % at 12.5 µM | 40% of 6,200 active;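 active = mean inhibition across replicates above about 50%, limit read from the data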
SENP6 confirm = SENP6 protease inhibitors, confirmation, biochemical, luminescence, single concentration. shares compounds with SENP7 block. recombinant SENP6, Z-RLRGG-aminoluciferin luminescence. inhibition, % at 12.5 µM. 58% of 6,200 active. AID 488915, 2010
SENP7 confirm = SENP7 protease inhibitors, retest, confirmation, biochemical, luminescence, single concentration; shares compounds with SENP7 block; recombinant SENP7, Z-RLRGG-aminoluciferin luminescence, 40 min; inhibition, % at 12.5 µM; 69% of 6,200 active; AID 488917, 2010
Casp3 select = caspase-3 protease inhibitors, confirmation, selectivity assay for SENP inhibitor project, biochemical, single concentration. shares compounds with SENP7 block. purified caspase-3, Z-DEVD-aminoluciferin luminescence, 60 min. inhibition, % at 12.5 µM. 60% of 6,200 active;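 active = mean inhibition above about 50%, limit read from the data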;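 note: plate controls were enzyme with DMSO for no effect and wells without caspase-3 for full effect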
SENP luc ctr = interferes with luciferase luminescence in SENP counter-screen; shares compounds with SENP7 block; Pre-incubated SENP8/Z-RLRGG-aminoluciferin, luciferase luminescence interference; inhibition, % at 12.5 µM; 39% of 6,200 active;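 active = mean inhibition above about 50% when retested at one dose, limit read from the data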;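 note: plate controls were DMSO wells with completed reaction for no effect and substrate without enzyme for full effect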
* marks the source's active call; other numbers are inactive results; i = inactive; . = no result shown.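 Rule for the calls, unless noted: active = mean inhibition above about 50% in the one-dose retest (limit read from the data); inactive = the rest.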

SMILES	SENP7 block	UCH37 DUB inh	SENP1 inh	SENP6 inh	SENP8 block-1	SENP8 block-2	SENP8 conf	SENP6 confirm	SENP7 confirm	Casp3 select	SENP luc ctr
CC(=O)c1cnc2c(-c3ccc(Cl)cc3)cnn2c1C	1	-2	3	-17	-9	-6	.	.	.	.	.
c1ccc(OCc2nc3ccccc3[nH]2)cc1	54*	5	0	61*	9	31	50	51*	85*	82*	68*
CC(=O)OC[C@H]1O[C@@H](ON=CC[C@@H]2C=C[C@H](OC(C)=O)[C@@H](COC(C)=O)O2)[C@H](OC(C)=O)[C@@H](OC(C)=O)[C@@H]1OC(C)=O	.	12	.	.	.	.	.	.	.	.	.
COc1ccc(CSCC(=O)NN=Cc2ccc(OCC(=O)N3CCCCC3)cc2)cc1	.	-2	.	.	.	.	.	.	.	.	.
CCOC(=O)Cc1csc(NN=Cc2ccc(Cl)cc2)n1	.	0	.	.	.	.	.	.	.	.	.
Cc1nc(-c2cccc(Br)c2)ccc1C(=O)O	58*	0	1	-7	13	33	55*	51*	81*	88*	65*
O=C1c2cccc(O)c2C(=O)c2c(O)cccc21	12	.	.	7	.	1	.	.	.	.	.
Brc1ccc(-c2ccccc2)cc1	-13	.	-2	-28	22	-15	.	.	.	.	.
CCOc1ccc(C(=O)Nc2cccc(C(=O)O)c2)cc1Cl	100*	1	-1	95*	19	97*	98*	99*	102*	90*	98*
COc1ccccc1C(=O)NCCC(=O)Nc1nc2ccccc2[nH]1	-6	0	2	-6	-6	-7	.	.	.	.	.
O=c1c2ccccc2sc2ccc(NCCCN3CCOCC3)cc12	13	0	-2	15	-4	5	.	.	.	.	.
Cc1cc2c(cc1C)C(=O)NC(C)(C)C2	59*	0	1	-1	6	-4	6	6	2	1	-3
CN(C)c1ccc(C=NNC(=O)CC#N)cc1	.	-158	.	.	.	.	.	.	.	.	.
Cc1ccccc1OCc1nc2ccccc2n1C	72*	4	2	-5	10	79*	45	80*	96*	86*	82*
O=C(Nc1nc2c(F)cc(F)cc2s1)c1ccco1	78*	4	3	88*	-81	74*	60*	88*	96*	90*	34
CCc1ccc(NC(=Nc2nc(C)cc(C)n2)NC(C)=O)cc1	.	2	.	.	.	.	.	.	.	.	.
Cc1cc(=O)n2[nH]c(SCc3ccc(Cl)cc3)nc2n1	1	4	3	52*	0	32	38	34	69*	65*	41
CCOC(=O)/C(=C/c1ccc(N2CCC(c3ccccc3)=N2)cc1)C(C)=O	.	-276	-26	.	-394	.	.	.	.	.	.
O=C(Nc1ccccn1)c1ccc2c(c1)OCCO2	80*	1	-2	-7	16	61*	9	70*	92*	89*	72*
CCOc1cc2c(C#N)c(N3CCCC3)nc(N)c2c(N)n1	26	-9	-14	33	-270	3	.	.	.	.	.
CCOC(=O)c1ccc(COC(=O)c2ccc(-c3nnc(-c4ccccc4)o3)cc2)o1	3	-2	1	53*	-161	25	24	20	22	59*	51*
